Published values pooled from the literature.
Compare with care: the assays were run in different laboratories.
AHR: Aryl hydrocarbon receptor (AHR, Homo sapiens, UniProt P35869)
SLC10A2: Ileal sodium/bile acid cotransporter (SLC10A2, Homo sapiens, UniProt Q12908)

| SMILES | target | test | conditions | endpoint | value |
| --- | --- | --- | --- | --- | --- |
| O=C(CCCCCCNC(=O)c1cnc(N(c2ccccc2)c2ccccc2)nc1)NO | Polyamine deacetylase HDAC10 (HDAC10, Homo sapiens, UniProt Q969S8) | cell-free assay |  | Kd | 0.456 µM |
| COc1ccccc1C(=O)c1c[nH]c2ccccc12 | AHR | reporter gene, agonist, luciferase |  | EC50 | > 10 µM |
| N=C(N)c1ccc(CN)cc1 | Coagulation factor X (F10, Homo sapiens, UniProt P00742) | binding, BLI |  | Kd | 1700 µM |
| O=C(c1ccccn1)c1c[nH]c2ccccc12 | AHR | reporter gene, agonist, luciferase |  | EC50 | > 0.01 µM |
| CCOC(=O)C1=C(C)NC(C)=C(C(=O)OCC)C1c1c(F)c(F)c(F)c(F)c1F | SLC10A2 | transporter uptake, inhibitor |  | Ki | 23.1 µM |
| CCOC(=O)c1cccc(C(=O)c2c[nH]c3ccccc23)n1 | AHR | reporter gene, agonist, luciferase |  | EC50 | 1.11 µM |
| Cc1cc2nc3c(=O)[nH]c(=O)nc-3n(C[C@H](O)[C@H](O)[C@H](O)COP(=O)(O)OP(=O)(O)OC[C@H]3O[C@@H](n4cnc5c(N)ncnc54)[C@H](O)[C@@H]3O)c2cc1C | Splicing factor 1 (Homo sapiens, UniProt Q15637) | binding | lysate | Kd | 0.842 µM |
| CN(C)C(=O)c1cccc(C(=O)c2c[nH]c3ccccc23)n1 | AHR | reporter gene, agonist, luciferase |  | EC50 | 0.351 µM |
| C[C@]12C=CC(=O)C=C1CC[C@@H]1[C@@H]2C(=O)C[C@@]2(C)[C@H]1CC[C@]2(O)C(=O)CO | SLC10A2 | transporter uptake, inhibitor |  | Ki | 1480 µM |
| CCc1c(C)sc(NC(=O)C(Sc2ccccc2)c2ccccc2)c1C(=O)OC (stereo not drawn) | Cannabinoid receptor 2 (CNR2, Homo sapiens, UniProt P34972) | cAMP, agonist, TR-FRET |  | EC50 | 0.0251 µM |
| CSCC[C@H](NC(=O)[C@@H](NC(=O)[C@@H](N)Cc1ccc(O)cc1)C(C)C)C(=O)NCC(=O)N[C@@H](Cc1c[nH]cn1)C(=O)N[C@@H](Cc1ccccc1)C(=O)N[C@@H](CCCNC(=N)N)C(=O)N[C@@H](Cc1c[nH]c2ccccc12)C(=O)N[C@@H](CC(=O)O)C(=O)O | Melanocortin receptor 5 (MC5R, Homo sapiens, UniProt P33032) | reporter gene, agonist |  | EC50 | 4.46 µM |
| CCN(CC)CCCC(C)Nc1ccnc2cc(Cl)ccc12 (stereo not drawn) | SLC10A2 | transporter uptake, inhibitor |  | Ki | 6320 µM |
| O=C(N[C@H]1COC(=O)[C@@H](NC(=O)c2cccc(O)c2O)COC(=O)[C@@H](NC(=O)c2cccc(O)c2O)COC1=O)c1cccc(O)c1O | Neutrophil gelatinase-associated lipocalin (LCN2, Homo sapiens, UniProt P80188, C107S) | binding, fluorescence | pH 5.5 | Kd | 0.0055 µM |
| COC(=O)c1cccc(C(=O)c2c[nH]c3c2ccc2ccccc23)n1 | AHR | reporter gene, agonist, luciferase |  | EC50 | 0.015 µM |
| NS(=O)(=O)c1cc2c(cc1Cl)N=CNS2(=O)=O | SLC10A2 | transporter uptake, inhibitor |  | Ki | 1220 µM |
